# Results pooled from the literature.
# Lines come from different studies, so protocols differ.
# Target: Activin receptor type-2B (ACVR2B, Homo sapiens, UniProt Q13705)
SMILES,read-out,method,concentration,remaining binding
CO[C@@H](C)c1c(Nc2ccc([C@@H](N(C)C(=O)C3CCS(=O)(=O)CC3)C(F)(F)F)cc2)cnc2cc(Cl)nn12,cell-free assay,competition with immobilised ligand,1 µM,100%
CN(C)c1nccc(-c2cnn3ncccc23)n1,binding,competition with immobilised ligand,1 µM,85%
CCN1CCN(Cc2ccc(C(=O)Nc3ccc(C)c(Oc4ccc5c(c4)CC(=O)N5)c3)cc2C(F)(F)F)CC1,binding,competition with immobilised ligand,1 µM,100%
CN(C)c1nccc(-c2cnc3ncccn23)n1,binding,,1 µM,100%
COc1cc(-c2cn(C3CCc4ccccc4N(CC(F)(F)F)C3=O)nn2)ccc1-n1ccc(C)n1 (centres unmarked),binding,competition with immobilised ligand,1 µM,100%
c1cncc(-c2cccc(Nc3nccc(NC4CCCCC4)n3)c2)c1,binding,competition with immobilised ligand,10 µM,85%
O=C(c1ccc(Nc2ncc(Cl)c(-c3ccc(Cl)s3)n2)cc1)N1CCC(N2CCCC2)CC1,binding,competition with immobilised ligand,1 µM,77%
Cc1c[nH]c2nccc(Oc3c(F)cc(Nc4cc(Cl)nc(N)n4)cc3F)c12,cell-free assay,competition with immobilised ligand,0.1 µM,100%
O=C(NCC1CCOCC1)c1n[nH]cc1NC(=O)c1c(F)cccc1F,binding,competition with immobilised ligand,1 µM,98%
O=C(Nc1cccnn1)N1CC(C/C=C/c2cncc(Oc3ccc(C(F)(F)F)cn3)n2)C1,cell-free assay,competition with immobilised ligand,1 µM,98%
CN(CCCC(F)(F)F)c1nccc(-c2cnn3ncccc23)n1,binding,,1 µM,100%
COc1cnc(Nc2cccc(S(N)(=O)=O)c2)nc1N1CCN(c2ccccc2)CC1,binding,competition with immobilised ligand,1 µM,100%
N[C@@H]1CCN(c2nccc(-c3cnn4ncccc34)n2)C1,binding,,1 µM,100%
Cc1cnc(Nc2ccc(C(=O)N3CCC(N4CCCC4)CC3)cc2)nc1-c1cc2ccccc2s1,binding,competition with immobilised ligand,1 µM,61%
C[C@@H]1CCN(c2nccc(-c3cnn4ncccc34)n2)C1,binding,,1 µM,100%
O=C(c1ccc(Nc2ncc(Cl)c(-c3cc4ccccc4s3)n2)cc1)N1CCC(N2CCCC2)CC1,binding,competition with immobilised ligand,1 µM,53%
CC(=O)N1CCC(c2ccc(C(=O)NC(=N)N)cc2C(F)(F)F)CC1,binding,competition with immobilised ligand,1 µM,100%
COc1ccnn2ncc(-c3ccnc(N(C)C)n3)c12,binding,,1 µM,100%
CNC(=O)[C@@H]1CC[C@@H](n2c(-c3ccc4cnccc4c3)nc3ccc(C(=O)NCc4cccc(C(N)=O)c4)cc32)C1,binding,competition with immobilised ligand,1 µM,100%
CN(C)C(=O)Cn1cc(-c2nc(C3(c4ccc(-c5cnc(N)nc5)cc4)CC3)no2)cn1,binding,competition with immobilised ligand,1 µM,96%
